Hits are enriched below; roughly 1.1% of the tested compounds scored in any of these assays.
Arr AP2 block – human beta-arrestin and AP2 interaction inhibition; FITC-arrestin peptide / GST-AP2 beads, flow cytometry; AP2 beta2 appendage carries R879A mutation; inhibition, % at 10 µM; 340,000 tested, 0.31% active;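 active = inhibition above a set limit, near 3 SD of compounds lacking own fluorescence, cut at about 54% in these data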;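 also: plate controls were DMSO wells for no effect and 5 µM unlabelled arrestin peptide for full effect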
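Material – GST-tagged AP2 beta2-adaptin appendage (R879A) on 4 µm glutathione beads · Probe or stimulus – fluorescein-tagged arrestin peptide at 50 nM final · Timing – 12 min plus 1 h, RT · Detection – bead flow cytometry, FITC channel · Read-out basis – inhibition as reduced fluorescein signal on beads, percent · Medium – PBS plus Tween 20 (0.05%) and BSA (0.1%)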
GASC-1 inh – inhibitors of human GASC-1 (JMJD2C) demethylase; AID 2099; Q9H3R0; 330,000 tested, 0.069% active; GST-JMJD2C(1-420) H3K9me3 demethylation, DELFIA europium; inhibition, % at 2.35 µM;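 active = more than half of a compound's replicate wells show inhibition beyond 50%, single wells judged on their own value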;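 also: signal counts dimethyl H3K9 product captured on neutravidin plate; 0% = median of DMSO wells and 100% = 0.3 times that DMSO median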
FAS TE block – blocks the thioesterase domain of human fatty acid synthase; recombinant FAS-TE, OMFH fluorogenic substrate, fluorescence endpoint; 360,000 tested, 0.67% active; inhibition, % at 15 µM; P49327;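 active = compounds whose normalised, plate-corrected inhibition of enzyme fluorescence in the single-dose primary screen is 50% or more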;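 also: 0% = DMSO with enzyme and 100% = substrate without enzyme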
Target sequence (P49327 whole entry, looked up, the tested form may be a part): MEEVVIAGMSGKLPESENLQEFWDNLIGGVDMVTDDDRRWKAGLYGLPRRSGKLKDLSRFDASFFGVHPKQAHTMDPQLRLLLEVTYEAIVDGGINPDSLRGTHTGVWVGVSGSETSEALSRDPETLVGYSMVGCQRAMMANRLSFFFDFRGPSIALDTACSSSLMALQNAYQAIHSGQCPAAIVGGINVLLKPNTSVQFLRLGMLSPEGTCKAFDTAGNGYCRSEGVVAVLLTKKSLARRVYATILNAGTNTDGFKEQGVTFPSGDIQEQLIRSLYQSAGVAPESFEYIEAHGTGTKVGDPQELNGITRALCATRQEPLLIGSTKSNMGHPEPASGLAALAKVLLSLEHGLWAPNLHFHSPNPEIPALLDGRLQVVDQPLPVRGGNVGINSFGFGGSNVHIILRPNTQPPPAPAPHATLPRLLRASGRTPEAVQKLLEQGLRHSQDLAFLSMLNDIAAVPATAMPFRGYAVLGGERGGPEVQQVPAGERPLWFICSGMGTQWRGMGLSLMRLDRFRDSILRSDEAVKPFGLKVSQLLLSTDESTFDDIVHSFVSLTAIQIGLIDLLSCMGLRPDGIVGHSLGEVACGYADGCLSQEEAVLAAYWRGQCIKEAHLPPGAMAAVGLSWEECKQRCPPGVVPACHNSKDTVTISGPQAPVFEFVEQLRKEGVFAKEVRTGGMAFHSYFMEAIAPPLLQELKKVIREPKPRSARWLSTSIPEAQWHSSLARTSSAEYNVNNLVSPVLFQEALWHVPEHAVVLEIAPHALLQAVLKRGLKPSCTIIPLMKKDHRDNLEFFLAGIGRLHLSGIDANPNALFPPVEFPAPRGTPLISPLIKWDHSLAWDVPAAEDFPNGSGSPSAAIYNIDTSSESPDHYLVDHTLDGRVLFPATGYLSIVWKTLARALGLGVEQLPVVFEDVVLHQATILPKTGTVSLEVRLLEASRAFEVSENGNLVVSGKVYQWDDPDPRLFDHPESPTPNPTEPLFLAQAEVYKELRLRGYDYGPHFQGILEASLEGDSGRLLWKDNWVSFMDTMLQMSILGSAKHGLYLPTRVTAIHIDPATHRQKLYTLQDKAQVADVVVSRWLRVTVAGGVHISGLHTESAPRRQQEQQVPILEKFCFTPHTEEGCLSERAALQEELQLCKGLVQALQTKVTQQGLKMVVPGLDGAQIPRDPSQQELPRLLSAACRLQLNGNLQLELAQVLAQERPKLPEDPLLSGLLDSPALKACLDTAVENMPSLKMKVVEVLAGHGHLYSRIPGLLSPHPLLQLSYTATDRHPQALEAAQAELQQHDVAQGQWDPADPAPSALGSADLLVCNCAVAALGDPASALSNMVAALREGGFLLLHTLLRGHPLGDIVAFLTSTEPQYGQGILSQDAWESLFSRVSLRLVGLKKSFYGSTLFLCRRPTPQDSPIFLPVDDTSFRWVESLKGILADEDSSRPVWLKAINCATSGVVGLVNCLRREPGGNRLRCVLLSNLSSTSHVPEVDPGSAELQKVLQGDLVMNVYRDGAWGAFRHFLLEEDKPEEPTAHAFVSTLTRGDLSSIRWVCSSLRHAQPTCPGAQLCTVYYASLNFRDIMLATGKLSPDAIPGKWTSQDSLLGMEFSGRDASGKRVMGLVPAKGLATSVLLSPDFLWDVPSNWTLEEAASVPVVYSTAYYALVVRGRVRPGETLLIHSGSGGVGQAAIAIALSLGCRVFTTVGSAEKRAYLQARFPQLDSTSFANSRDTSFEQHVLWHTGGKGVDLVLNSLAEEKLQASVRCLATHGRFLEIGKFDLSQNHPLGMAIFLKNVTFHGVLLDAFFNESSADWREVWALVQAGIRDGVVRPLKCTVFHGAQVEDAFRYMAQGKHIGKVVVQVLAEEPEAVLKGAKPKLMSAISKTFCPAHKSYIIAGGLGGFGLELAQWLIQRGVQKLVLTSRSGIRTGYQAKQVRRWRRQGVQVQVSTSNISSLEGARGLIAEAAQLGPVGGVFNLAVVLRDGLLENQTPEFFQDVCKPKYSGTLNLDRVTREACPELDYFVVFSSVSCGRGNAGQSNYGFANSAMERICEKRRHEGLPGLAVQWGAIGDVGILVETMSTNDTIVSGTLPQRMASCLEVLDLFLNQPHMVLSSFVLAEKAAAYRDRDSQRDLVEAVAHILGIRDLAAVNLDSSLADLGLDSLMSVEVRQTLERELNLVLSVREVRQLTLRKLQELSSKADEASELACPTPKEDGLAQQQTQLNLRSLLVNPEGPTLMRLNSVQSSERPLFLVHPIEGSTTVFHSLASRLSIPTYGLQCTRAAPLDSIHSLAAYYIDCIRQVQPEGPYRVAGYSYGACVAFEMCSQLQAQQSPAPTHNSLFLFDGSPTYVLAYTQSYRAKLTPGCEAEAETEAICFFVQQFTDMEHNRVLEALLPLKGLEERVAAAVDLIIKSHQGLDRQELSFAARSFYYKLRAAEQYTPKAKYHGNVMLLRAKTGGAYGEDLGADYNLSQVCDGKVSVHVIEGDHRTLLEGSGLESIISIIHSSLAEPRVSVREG
SENP1 FRET inh – inhibitors of human SENP1 SUMO protease catalytic domain; inhibition, % at 10 µM; 360,000 tested, 0.21% active; AID 624204; recombinant SENP1 catalytic domain, CyPet-SUMO1-YPet FRET cleavage;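 active = inhibition at least 30% at 10 µM, raw YFP signal under a set limit, fluorescence ratio 0.5 to 1.5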;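 also: 0% = enzyme with DMSO and 100% = no enzyme wells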
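Material – human SENP1 catalytic domain · Input – SENP1 enzyme, 20 pM final · Compound dosing – single concentration of 10 µM compound, 0.5% DMSO final · Timing – enzyme reaction for 50 min at room temperature, dark · Measured by – FRET fluorescence in CFP and YFP emission channels · Control set – no-enzyme wells low, DMSO-plus-enzyme wells high control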
FAS-TE inh conf – confirmation of human fatty acid synthase thioesterase inhibitors. shares compounds with FAS TE block. recombinant FAS-TE, OMFH fluorogenic substrate, fluorescence. inhibition, % at 15 µM. 2,300 tested, 45% active. AID 624325;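 active = compounds inhibiting the enzyme by at least 50% at 15 µM in any one of the replicates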;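 also: 0% = enzyme with DMSO only and 100% = wells lacking enzyme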
* hit, by the source's call.

What do the screens show for `S=C(Nc1ccc(Cl)cc1Cl)N1CCN(c2ccccn2)CC1`?
Arr AP2 block: -16; GASC-1 inh: 1; FAS TE block: -8; SENP1 FRET inh: 3

Results for Cc1cccc(N/N=C/c2ccncc2)c1 ?
Arr AP2 block: 3; GASC-1 inh: 11; FAS TE block: 1; SENP1 FRET inh: 0

Results for CC(=O)NCCn1c(SCc2cccc([N+](=O)[O-])c2)nc2ccccc2c1=O ?
Arr AP2 block: 3; GASC-1 inh: -11; FAS TE block: 53*; SENP1 FRET inh: 3; FAS-TE inh conf: 12

How did Cc1cc[n+](-c2[nH]c(=O)sc2/C=N/NC([S-])=Nc2ccccc2)cc1C do in these assays?
Arr AP2 block: 6; GASC-1 inh: 11; FAS TE block: -22; SENP1 FRET inh: 27

What do the screens show for `COc1ccc(C(=O)OCC(=O)NCc2ccc3c(c2)OCO3)cc1[N+](=O)[O-]`?
Arr AP2 block: -5; GASC-1 inh: 7; FAS TE block: 50*; SENP1 FRET inh: 1; FAS-TE inh conf: 1

What do the screens show for `O=C(NN1C(=O)/C(=C/C=C/c2ccco2)SC1=S)c1ccccc1O`?
Arr AP2 block: 0; GASC-1 inh: 2; FAS TE block: 5; SENP1 FRET inh: -14

What do the screens show for `O=C(/C=C/c1cccc([N+](=O)[O-])c1)NCCSCc1c(Cl)cccc1Cl`?
Arr AP2 block: -10; GASC-1 inh: 3; FAS TE block: 65*; SENP1 FRET inh: 2; FAS-TE inh conf: 53*

Results for Cc1ccc(Cl)cc1N1CCN(C(=O)C2CCN(S(=O)(=O)c3cccnc3)CC2)CC1 ?
Arr AP2 block: 5; GASC-1 inh: 4; FAS TE block: 50*; SENP1 FRET inh: 1; FAS-TE inh conf: 22

How did COc1cc(C(=O)OCc2csc(CC(=O)Nc3cc(C)ccc3C)n2)ccc1OC(F)F do in these assays?
Arr AP2 block: 31; FAS TE block: 15; SENP1 FRET inh: -11

What do the screens show for `CC1CCN(S(=O)(=O)c2ccc3c(c2)c(=O)c(C(=O)NCc2cccs2)cn3C)CC1`?
Arr AP2 block: -4; GASC-1 inh: 5; FAS TE block: 65*; SENP1 FRET inh: 0; FAS-TE inh conf: 18

What do the screens show for `CC(C)(C)n1ncc2c(=O)n(Cc3cc(F)c(Cl)cc3Cl)cnc21`?
Arr AP2 block: -3; FAS TE block: 52*; SENP1 FRET inh: 0; FAS-TE inh conf: 35

How did O=S(=O)(c1cnc[nH]1)N1CCN(c2ccc(F)cc2)CC1 do in these assays?
Arr AP2 block: 3; GASC-1 inh: -7; FAS TE block: -9; SENP1 FRET inh: 1

How did O=C(COC(=O)/C=C/c1cccc(F)c1)NC(=O)NCc1ccccc1 do in these assays?
Arr AP2 block: -7; GASC-1 inh: 5; FAS TE block: -3; SENP1 FRET inh: 1

What do the screens show for `CCCCNC(=O)C1C(c2ccccc2)=Nc2ccccc2N1C(=O)c1ccc2c(c1)OCO2` (stereo not given)?
SENP1 FRET inh: 0

Results for CC(C)C(NC(=O)C12CC3CC(CC(C3)C1)C2)C(=O)N/N=C/C1=C(N2CCOCC2)C(=C\c2cccc([N+](=O)[O-])c2)/CC1 (stereo not given) ?
Arr AP2 block: -4; GASC-1 inh: -10; FAS TE block: 64*; SENP1 FRET inh: 2; FAS-TE inh conf: 14

How did C=CCN1c2ccccc2[C@]23C[C@@H](C(=O)OC)N(C(=O)NC4CCCC4)C2=NC(C(=O)OC)=C(C(=O)OC)[C@H]13 do in these assays?
Arr AP2 block: -16; GASC-1 inh: 1; FAS TE block: 75*; SENP1 FRET inh: 1; FAS-TE inh conf: 0

What do the screens show for `Oc1[nH]c2ccccc2c1N=Nc1ccccc1`?
Arr AP2 block: -1; GASC-1 inh: 6; FAS TE block: -40; SENP1 FRET inh: -22

Results for Cc1nc2ccc(NC(=O)c3cc([N+](=O)[O-])cc([N+](=O)[O-])c3Cl)cc2s1 ?
Arr AP2 block: 1; GASC-1 inh: 5; FAS TE block: 70*; SENP1 FRET inh: 3; FAS-TE inh conf: 89*

Results for CCCc1cc(C(=O)Nc2cccc([N+](=O)[O-])c2)cs1 ?
Arr AP2 block: 20; GASC-1 inh: -59; FAS TE block: 52*; SENP1 FRET inh: 0; FAS-TE inh conf: 41*

How did N/C(=N\OC(=O)CCC1CCCCC1)c1cccc([N+](=O)[O-])c1 do in these assays?
Arr AP2 block: -1; GASC-1 inh: 4; FAS TE block: 67*; SENP1 FRET inh: 2; FAS-TE inh conf: 66*

Results for COc1ccccc1NC(=O)CN1C(=O)COc2ccc(S(=O)(=O)N3CCC(C)CC3)cc21 ?
Arr AP2 block: -24; GASC-1 inh: 2; FAS TE block: 16; SENP1 FRET inh: 3

Results for CN(C)CCCn1c(SCC(=O)Nc2nccs2)nnc1-c1ccncc1 ?
Arr AP2 block: 14; GASC-1 inh: -3; FAS TE block: -3; SENP1 FRET inh: 1

What do the screens show for `C=C1CC(COc2ccc3c(C)c(Cl)c(=O)oc3c2)(c2ccccc2)OC1=O` (stereo not given)?
Arr AP2 block: 37; FAS TE block: 53*; SENP1 FRET inh: 1; FAS-TE inh conf: 46*

How did CCN1C(=O)[C@H]2[C@@H](c3ccc(C)cc3)N3C(=O)N(c4cccc(Cl)c4)C(=O)[C@@]3(CC)[C@H]2C1=O do in these assays?
Arr AP2 block: 3; GASC-1 inh: 1; FAS TE block: -3; SENP1 FRET inh: 1

Results for CCN1C(=O)[C@H]2[C@@H](c3ccc(-c4ccc(C(C)=O)cc4)c(OC)c3)N[C@@](Cc3ccccc3)(C(=O)OC)[C@H]2C1=O ?
Arr AP2 block: -7; GASC-1 inh: -17; FAS TE block: 65*; SENP1 FRET inh: 4; FAS-TE inh conf: 37

What do the screens show for `CCN(CC)S(=O)(=O)c1ccc(Cl)c(NC(=O)CCCCl)c1`?
Arr AP2 block: 2; GASC-1 inh: -13; FAS TE block: -1; SENP1 FRET inh: 1

Results for CCn1cc(C(=O)NCc2ccc(Cl)cc2)c(=O)c2cc(S(=O)(=O)N(C)C)ccc21 ?
Arr AP2 block: -2; GASC-1 inh: 4; FAS TE block: 64*; SENP1 FRET inh: 0; FAS-TE inh conf: 77*

What do the screens show for `CCCn1c(SCC(=O)Nc2cccc(C)n2)nnc1C(C)C`?
Arr AP2 block: -16; GASC-1 inh: -14; FAS TE block: -12; SENP1 FRET inh: 4

What do the screens show for `Cc1ccc(C)c(Nc2nn3c(=O)c4ccc(C(=O)NCc5cccnc5)cc4nc3s2)c1`?
Arr AP2 block: -21; GASC-1 inh: -11; FAS TE block: -6; SENP1 FRET inh: -2

Results for CCOC(=O)C1CCN(C(=O)c2ccc3c(=O)n4nc(Nc5cc(C)ccc5C)sc4nc3c2)CC1 ?
Arr AP2 block: 3; GASC-1 inh: 3; FAS TE block: 55*; SENP1 FRET inh: 0; FAS-TE inh conf: 25

What do the screens show for `Cc1ccccc1SCC(=O)OCC(=O)Nc1ccc(N(C)C)cc1`?
Arr AP2 block: 5; GASC-1 inh: 2; FAS TE block: 0; SENP1 FRET inh: 7

Screening results (PubChem)
